Measured values: ChEMBL document CHEMBL1649070, “Virtual screening identification of nonfolate compounds, including a CNS drug, as antiparasitic agents inhibiting pteridine reductase” (J Med Chem, 2011)
Converted amounts (≈) assume the structure as drawn. The source made the active and inactive calls. The calls are words filed in the database; no cut-off is given here.

Columns and labels:
[1] = molecular target: T1, Pteridine reductase 1 (Leishmania major) (UniProt Q01782); conditions: at 500 µM
T1 sequence (whole entry): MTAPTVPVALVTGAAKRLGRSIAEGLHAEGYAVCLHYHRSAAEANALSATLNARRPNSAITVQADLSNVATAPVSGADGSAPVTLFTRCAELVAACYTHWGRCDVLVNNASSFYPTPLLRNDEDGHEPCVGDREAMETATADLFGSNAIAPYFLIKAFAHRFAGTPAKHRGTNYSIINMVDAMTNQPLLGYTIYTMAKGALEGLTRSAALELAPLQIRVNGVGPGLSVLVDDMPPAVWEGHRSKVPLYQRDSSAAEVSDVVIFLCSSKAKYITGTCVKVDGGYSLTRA

[2] = molecular target: T2, Dihydrofolate reductase (Homo sapiens) (UniProt P00374); assay: Inhibition of human DHFR at 1 mM
T2 sequence (whole entry): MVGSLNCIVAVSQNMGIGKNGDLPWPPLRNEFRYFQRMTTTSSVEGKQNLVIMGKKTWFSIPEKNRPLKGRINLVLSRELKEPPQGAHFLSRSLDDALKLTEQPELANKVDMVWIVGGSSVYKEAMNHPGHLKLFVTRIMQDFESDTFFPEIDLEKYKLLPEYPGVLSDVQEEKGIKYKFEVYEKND
Method in brief: (§1)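 NADPH oxidation followed at 340 nm. Compounds in DMSO, screened at a single concentration between 25 μM and 1 mM. Measurements run in triplicate.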

[3] = molecular target: T1, Pteridine reductase 1 (Leishmania major); assay: Inhibition of Leishmania major PTR1 at 5 uM
Method in brief: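 Compounds dissolved in DMSO and screened at a single 5 μM concentration; DMSO kept below 1%. Measurements run in triplicate.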

[4] = Solubility of the compound at pH 7.4; assay type: physicochemical; conditions: buffer
[5] = Lipophilicity, log D of the compound in octanol buffer at pH 7.4; assay type: physicochemical
Leishmania mexicana [6] = assay: Antileishmanial activity against Leishmania mexicana MHOM/BZ/84/BEL46 assessed as growth at 50 ug/ml by Alamar blue assay in presence of pyrimethamine; 5-(4-chlorophenyl)-6-ethylpyrimidine-2,4-diamine DHFR inhibitor; values are per cent of control
Leishmania mexicana [7] = assay: Antileishmanial activity against Leishmania mexicana MHOM/BZ/84/BEL46 assessed as growth at 50 ug/ml by Alamar blue assay; assay type: functional
Method in brief: (§2)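 Promastigotes grown in SDM-79, pH 7.3, with 15% heat-inactivated FCS at 28 C in 5% CO2, then seeded at 1 × 10^6 parasites/mL. Each compound tested alone at 50 μg/mL in duplicate as a control for the combination experiments; DMSO below 1% final. After 72 h at 28 C, Alamar Blue added for 4 h; fluorescence read at ex 530 / em 590 nm. Growth expressed as percentage of untreated cultures.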

[8] = molecular target: Bifunctional dihydrofolate reductase-thymidylate synthase (Leishmania major) (UniProt P07382); assay: Inhibition of Leishmania major DHFR at 50 uM
Method in brief: as §1

Leishmania major [9] = assay: Antileishmanial activity against Leishmania major MHOM/SU/73/5-ASKH assessed as growth at 50 ug/ml by Alamar blue assay; assay type: functional
Method in brief: as §2

Leishmania major [10] = assay: Antileishmanial activity against Leishmania major MHOM/SU/73/5-ASKH assessed as growth at 50 ug/ml by Alamar blue assay in presence of pyrimethamine; 5-(4-chlorophenyl)-6-ethylpyrimidine-2,4-diamine DHFR inhibitor; values are per cent of control
[11] = molecular target: T2, Dihydrofolate reductase (Homo sapiens); assay: Inhibition of human DHFR at 50 uM
Method in brief: as §1

[12] = Cytotoxicity against human MRC5 cells after 72 hrs by Alamar blue assay; assay type: cell-based; conditions: read-out: ED50
[13] = molecular target: T2, Dihydrofolate reductase (Homo sapiens); assay: Inhibition of human DHFR at 100 uM
Method in brief: as §1

Bifunctional dihydrofolate reductase-thymidylate synthase (Leishmania major), sequence (P07382 whole entry, looked up): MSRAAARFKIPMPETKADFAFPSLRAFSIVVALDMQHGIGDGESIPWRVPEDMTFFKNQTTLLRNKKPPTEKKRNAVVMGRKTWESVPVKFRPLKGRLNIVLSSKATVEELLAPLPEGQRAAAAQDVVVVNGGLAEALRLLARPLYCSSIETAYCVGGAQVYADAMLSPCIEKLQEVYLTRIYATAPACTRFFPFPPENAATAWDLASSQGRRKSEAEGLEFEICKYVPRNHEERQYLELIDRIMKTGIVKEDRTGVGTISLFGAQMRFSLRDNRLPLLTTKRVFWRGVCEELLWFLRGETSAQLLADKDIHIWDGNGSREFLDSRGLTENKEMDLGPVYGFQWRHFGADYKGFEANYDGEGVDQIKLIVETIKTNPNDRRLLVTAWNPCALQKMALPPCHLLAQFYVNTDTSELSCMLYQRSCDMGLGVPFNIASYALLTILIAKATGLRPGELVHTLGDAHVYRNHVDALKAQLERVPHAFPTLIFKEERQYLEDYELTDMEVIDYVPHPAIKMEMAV

Row | inhibition [1] | inhibition [3] | solubility [4] [µM] | logD [5] | SMILES | also measured
1 | inactive | – | – | – | CC(=O)c1ccc(C#N)s1 | –
2 | inactive | – | – | – | O=C(CO)c1ccc(Cl)cc1 | –
3 | inactive | – | – | – | CN(C)c1ccc(C=O)cc1C#N | –
4 | – | inactive | – | – | Nc1nnc(-c2ccc3[nH]nnc3c2)s1 | growth, % of control at 50 µg/mL (Leishmania mexicana [6]): 18.2%; growth, % of control at 50 µg/mL (Leishmania mexicana [7]): 112%; inhibition [8]: inactive; growth, % of control at 50 µg/mL (Leishmania major [9]): 83.5%; growth, % of control at 50 µg/mL (Leishmania major [10]): 40.9%; inhibition [11]: inactive
5 | inactive | – | – | – | O=c1[nH]c2c(Cl)cccc2s1 | –
6 | – | inactive | 13000 (≈ 2320 µg/mL) | 0.77 | Nc1nnc(-c2ccncc2)s1 | –
7 | – | inactive | 440 (≈ 97.4 µg/mL) | 2.73 | CCOc1ccc(-c2nnc(N)s2)cc1 | –
8 | – | inactive | 87000 (≈ 18600 µg/mL) | -1.74 | Nc1nnc(CC2NC(=O)NC2=O)s1 (stereo not given) | –
9 | – | inactive | 1200 (≈ 287 µg/mL) | 1.11 | Nc1nnc(CCC(=O)c2cccs2)s1 | growth, % of control at 50 µg/mL (Leishmania mexicana [6]): 27.3%; growth, % of control at 50 µg/mL (Leishmania mexicana [7]): 96.9%; CC50 at 72 h [12]: 34.4 µg/mL (≈ 144 µM); growth, % of control at 50 µg/mL (Leishmania major [9]): 85.1%; growth, % of control at 50 µg/mL (Leishmania major [10]): 17.5%
10 | inactive | – | – | – | Nc1ccnc2ccccc12 | –
11 | inactive | – | – | – | Cc1cc(=O)n(C)c2ccccc12 | –
12 | inactive | – | – | – | CC(=O)n1cc(C=O)c2ccccc21 | –
13 | – | inactive | 530 (≈ 118 µg/mL) | 1.94 | Nc1nnc(-c2cccc([N+](=O)[O-])c2)s1 | –
14 | – | inactive | 3700 (≈ 767 µg/mL) | 1 | Nc1nnc([C@@H](O)c2ccccc2)s1 | –
15 | – | inactive | 730 (≈ 179 µg/mL) | 1.4 | Nc1nnc(-c2cc(=O)c3ccccc3o2)s1 | growth, % of control at 50 µg/mL (Leishmania mexicana [6]): 35.1%; growth, % of control at 50 µg/mL (Leishmania mexicana [7]): 132%; CC50 at 72 h [12]: 43 µg/mL (≈ 175 µM); growth, % of control at 50 µg/mL (Leishmania major [9]): 76%; growth, % of control at 50 µg/mL (Leishmania major [10]): 14.6%; inhibition [11]: inactive
16 | inactive | – | – | – | NNc1cccc(F)n1 | –
17 | – | inactive | – | – | Cc1ccc(C(=O)Nc2nnc(-c3ccc(C)c(C)c3)s2)cc1C | –
18 | inactive | – | – | – | Cc1cccc(-c2nnn[nH]2)c1 | –
19 | inactive | – | – | – | C=CCc1cc(OC)c(O)cc1C=O | –
20 | – | inactive | 13000 (≈ 2170 µg/mL) | 0.82 | Nc1nnc(-c2ccco2)s1 | –
21 | – | inactive | 1300 (≈ 338 µg/mL) | 0.22 | Nc1nnc(CN2C(=O)c3ccccc3C2=O)s1 | –
22 | inactive | – | – | – | Clc1cccc(-n2ccnc2)c1 | –

Row | inhibition [1] | inhibition [3] | solubility [4] [µM] | logD [5] | SMILES | also measured
23 | inactive | – | – | – | c1ccc2cnncc2c1 | –
24 | – | inactive | 210000 (≈ 24200 µg/mL) | -0.16 | Cc1nnc(N)s1 | –
25 | – | – | 2500 (≈ 546 µg/mL) | 0.38 | Nc1nnc(-c2ccc3nn[nH]c3c2)s1 | CC50 at 72 h [12]: 51.5 µg/mL (≈ 236 µM)
26 | – | inactive | 24 (≈ 9.06 µg/mL) | 2.36 | Nc1nnc(-c2cccc(NS(=O)(=O)c3cccc([N+](=O)[O-])c3)c2)s1 | –
27 | – | inactive | – | – | O=C(CN1C(=O)c2ccccc2C1=O)Nc1nnc(CN2C(=O)c3ccccc3C2=O)s1 | inhibition [8]: inactive; inhibition [11]: inactive
28 | – | inactive | 2000 (≈ 354 µg/mL) | 2.03 | Nc1nnc(-c2ccccc2)s1 | –
29 | inactive | – | – | – | Nc1cc(F)ccc1O | –
30 | – | inactive | 390 (≈ 78.9 µg/mL) | 1.68 | N#Cc1ccc(-c2nnc(N)s2)cc1 | –
31 | inactive | – | – | – | CN(C)C1=C2C=CC=C2C(=O)C1 | –
32 | inactive | – | – | – | O=C1Cc2ccc(F)cc2N1 | –
33 | inactive | – | – | – | N#C/C=C(/N)N1CCCC1 | –
34 | inactive | – | – | – | Nc1cccc2c1C(=O)c1ccccc1-2 | –
35 | – | inactive | 22000 (≈ 3460 µg/mL) | 1.25 | CCC(C)c1nnc(N)s1 (stereo not given) | –
36 | inactive | – | – | – | CCOc1ccc(CO)cc1 | –
37 | inactive | – | – | – | Fc1cccc(-n2ccnc2)c1 | –
38 | – | inactive | 1300 (≈ 267 µg/mL) | 2.03 | Nc1nnc(CCc2ccccc2)s1 | –
39 | – | inactive | 400 (≈ 82.1 µg/mL) | 2.95 | Cc1cc(C)cc(-c2nnc(N)s2)c1 | –
40 | inactive | – | – | – | CN1CCOc2cc(C=O)ccc21 | –
41 | inactive | – | – | – | Nc1cc(-c2ccccc2)n[nH]1 | –
42 | – | inactive | 420 (≈ 86.2 µg/mL) | 2.95 | Cc1ccc(-c2nnc(N)s2)cc1C | –
43 | inactive | – | – | – | O=Cc1ccc2c(c1)CCO2 | –
44 | inactive | – | – | – | CCn1nc(C)cc1N | –

Continued, compound first:

Row | SMILES | inhibition [1] | inhibition [3] | solubility [4] [µM] | logD [5] | also measured
45 | Nc1ccc(Cl)cc1C=O | inactive | – | – | – | –
46 | Nc1nncs1 | – | – | – | – | inhibition [2]: inactive
47 | NCCc1ccc(-c2nnc(N)s2)cc1 | – | inactive | 210000 (≈ 46300 µg/mL) | -0.69 | –
48 | Nc1nnc(CCCC(=O)c2ccccc2)s1 | – | inactive | 780 (≈ 193 µg/mL) | 1.76 | –
49 | Nc1nnc(-c2cccc(NS(=O)(=O)c3ccc([N+](=O)[O-])cc3)c2)s1 | – | inactive | 19 (≈ 7.17 µg/mL) | 2.43 | –
50 | COc1ccc2c(c1)c(C=O)cn2C | inactive | – | – | – | –
51 | CC(=O)c1cccc(O)c1 | inactive | – | – | – | –
52 | Nc1cc(O)c2ccccc2n1 | inactive | – | – | – | –
53 | Cc1ccc(C(=N)N)cc1 | inactive | – | – | – | –
54 | Cn1cc(C(=O)O)c2ccccc21 | inactive | – | – | – | –
55 | NCCc1ccc(N)cc1 | inactive | – | – | – | –
56 | Nc1nc(-c2ccc(Cl)cc2)cs1 | inactive | – | – | – | –
57 | Cc1cccc2cc[nH]c12 | inactive | – | – | – | –
58 | O=C(Nc1nnc(-c2ccncc2)s1)c1ccncc1 | – | inactive | – | – | –
59 | OCc1ccc2[nH]ccc2c1 | inactive | – | – | – | –
60 | Nc1nnc(CCC(=O)c2ccc(Cl)cc2)s1 | – | inactive | 210 (≈ 56.2 µg/mL) | 2.2 | inhibition [8]: inactive; inhibition [11]: inactive
61 | Nc1ccc(F)c(F)c1N | inactive | – | – | – | –

Row | SMILES | inhibition [1] | inhibition [3] | solubility [4] [µM] | logD [5] | also measured
62 | O=C(O)c1ccc2cc[nH]c2c1 | inactive | – | – | – | –
63 | COc1ccc(N2CCCC2=O)cc1 | inactive | – | – | – | –
64 | NC(=O)C1=C2CCCc3cccc(c32)C1=O | inactive | – | – | – | –
65 | Nc1nnc(CCOc2ccc(Cl)cc2)s1 | – | inactive | 240 (≈ 61.4 µg/mL) | 2.44 | –
66 | Nc1ccc(F)c(N)c1 | inactive | – | – | – | –
67 | Cc1ccc(C=O)cc1F | inactive | – | – | – | –
68 | O=C(c1ccc(O)cc1)c1ccc(F)cc1 | – | – | – | – | inhibition [8]: inactive; inhibition [11]: inactive
69 | O=Cc1ccc(O)cc1F | inactive | – | – | – | –
70 | C/C(=N\N)c1ccc(C)cc1 | inactive | – | – | – | –
71 | O=C(O)CCNC(=O)c1ccc([N+](=O)[O-])cc1 | inactive | – | – | – | –
72 | O=C1CCCN1c1ccccc1 | inactive | – | – | – | –
73 | Cc1nnsc1SC(C)C | inactive | – | – | – | –
74 | COc1ccc(C(C)=O)cc1CCl | inactive | – | – | – | –
75 | C#CCn1cc(C(=O)O)c(=O)c2cc(F)c(Cl)cc21 | inactive | – | – | – | –
76 | Nc1nnc(CCCl)s1 | – | – | 42000 (≈ 6870 µg/mL) | 0.44 | –
77 | CCc1nc(N)nc(N)c1-c1ccc(Cl)cc1 [PYRIMETHAMINE] | – | – | – | – | growth, % of control at 50 µg/mL (Leishmania mexicana [7]): 102%; CC50 at 72 h [12]: 16.2 µg/mL (≈ 65.3 µM); growth, % of control at 50 µg/mL (Leishmania major [9]): 68%
78 | Cn1ncc2cc(N)ccc21 | – | – | – | – | inhibition [13]: inactive; inhibition [8]: inactive
